Vif inh – HIV Vif self-association inhibitors, primary screen, imaging, HEK293T, single point; HEK293T cells, Vif self-association by quenched fluorescence, 24 h; inhibition, % at 7.49 µM; 340,000 tested, 0.35% active; AID 602346, 2012; in the data active means inhibition above about 50%, passing the limit was not always enough; inconclusive means no clear call, values can overlap the other calls; inactive means below about 31%
T cell HTS – modulators of CD8 T cell-vesicle binding, primary screen, mouse 2C CD8+ T cells, flow cytometry | 330,000 tested, 0.068% active | 2C CD8+ T cell-vesicle binding; stronger effect = lower value | response (vesicle binding), % at 7 µM;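 active means response, share of CD8 T cells binding vesicles, and their 90th percentile fluorescence all below set limits, cut at about 80% in these data, passing the limit was not always enough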;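 further: values below 100% mean blocked vesicle binding to the CD8+ T cells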
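Assay system – 2C mouse CD8+ T cells · Also added – QL9-loaded Drosophila micro-vesicles · Timing – Cell–vesicle co-incubation 1.5 h at 37 °C, staining 20 min on ice · Signal – flow cytometry of vesicle-bound cells · Measure – percent CD8+ FL2 mean versus row control · Controls – Peptide-free naked vesicles (low) and QL9 vesicles with 0.7% DMSO vehicle (high)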
Myeloid diff 2 – induction of myeloid progenitor differentiation, primary screen, cell-based, flow cytometry, MLPCN library | AID 624256, 2012 | 360,000 tested, 1% active | ER-HoxA9 myeloid progenitors, lysozyme-GFP differentiation | calls only at 10 µM;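 active means normalized GFP-positive differentiation at or above the plate's own cutoff, the solvent-only control mean plus 3 SD; inconclusive means no clear call, values can overlap the other calls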;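 further: cells exposed to compound for four days before flow analysis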
CASP6 VEID inh – human caspase-6 inhibitors, primary screen, biochemical, VEID-R110 fluorescence, single point, set 2 | AID 686996, 2013 | P55212 | purified caspase-6, Z-VEID-R110 cleavage fluorescence | 350,000 tested, 0.53% active | inhibition, % at 12.5 µM;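 active means mean inhibition across replicates at least about 35%, with every replicate also reaching that limit, limit read from the data; inconclusive means only one of the two criteria met; inactive means neither criterion met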;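 further: 0% = median of neutral control wells and 100% = no fluorescence left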
Target sequence (P55212 24-179 limits assumed): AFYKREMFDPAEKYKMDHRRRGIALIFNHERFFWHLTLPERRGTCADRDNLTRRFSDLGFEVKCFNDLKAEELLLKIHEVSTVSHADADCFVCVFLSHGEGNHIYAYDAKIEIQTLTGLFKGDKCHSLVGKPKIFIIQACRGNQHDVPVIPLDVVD
Target sequence (P55212 194-293 limits assumed): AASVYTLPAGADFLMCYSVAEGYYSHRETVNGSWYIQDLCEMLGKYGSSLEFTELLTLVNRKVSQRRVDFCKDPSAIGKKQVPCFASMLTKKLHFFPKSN
Myeloid diff – inducers of myeloid progenitor differentiation, confirmation, cell-based, GFP/Mac1 flow cytometry, cherry pick 01; calls only; 2,300 tested, 2% active; AID 651706, 2012; shares compounds with Myeloid diff 2; ER-HoxA9 myeloid progenitors, GFP/Mac1 double-positive flow;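 active means share of green or green-and-red cells above 9 and 9% in run 1 or 4 and 3% in run 2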
GFP autofluor – compound fluorescence in myeloid differentiation counter-screen | shares compounds with Myeloid diff 2 | ER-HoxA9 myeloid progenitors, no estrogen, GFP autofluorescence flow cytometry; vehicle wells 0%, positive control 100% | AID 651707 | fluorescence response, % (no concentration beside the values) | 2,300 tested, 7.4% active;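 active means over 5% cells positive for green fluorescent reporter, or over 2% positive for both it and APC stain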;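 further: range taken on the double positive population between DMSO and positive control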
Starred values were filed as active, the others as inactive; i = inactive; ? = inconclusive; / = no result given; + = active, no number. Shown are actives, neighbours in structure and some others; about 1.4% of the full set was active somewhere.

SMILES | Vif inh | T cell HTS | Myeloid diff 2 | CASP6 VEID inh | Myeloid diff | GFP autofluor
Cc1noc(C)c1S(=O)(=O)N(C)C[C@H]1OCCCC[C@@H](C)Oc2ccc(NS(=O)(=O)c3ccc(Cl)cc3)cc2C(=O)N([C@@H](C)CO)C[C@@H]1C | / | / | / | 1 | / | /
O=C(C[C@@H]1CC[C@@H](NC(=O)Nc2ccc(F)cc2)[C@@H](CO)O1)NCc1cccc(F)c1 | / | / | / | -3 | / | /
CCC(=O)c1cn([C@@H](CCC(OC)OC)CC(=O)OC(C)(C)C)cc1CC | / | 296 | i | -3 | / | /
CCc1sc(N2[C@@H](C#N)[C@@H](c3ccccc3-c3ccc(F)cc3)[C@@H]2CO)nc1C | / | / | / | 1 | / | /
O=C(C[C@@H]1CC[C@@H]2NC[C@@H](O)COC[C@H]2O1)NCCN1CCCC1 | / | / | / | -1 | / | /
Cc1cccc(Cl)c1OCCCCn1ccnc1 | -6 | 326 | + | / | i | 0
O=C(Cc1ccc(S(=O)(=O)N2CCCCC2)s1)Nc1ccc(F)cc1F | -1 | 185 | i | / | / | /
CCCCC(=O)OCC(=O)c1cc(C)n(-c2c(C)n(C)n(-c3ccccc3)c2=O)c1C | 50* | 446 | i | -2 | i | 0
N#Cc1c2nc3ccccc3nc2n2cc(NC(=O)c3ccc(F)cc3)ccc12 | -28 | / | i | 7 | i | 3
O=C(NCC[C@H]1CC[C@H](NS(=O)(=O)Cc2ccccc2)[C@@H](CO)O1)C1CC1 | / | / | / | 3 | / | /
COc1cccc(CNC(=O)Nc2cccs2)c1 | -5 | 243 | i | / | / | /
O=C(C[C@H]1CC[C@H](NC(=O)c2cccc(F)c2)[C@H](CO)O1)NCCN1CCCC1 | / | / | / | -7 | / | /
O=C1c2c(O)cccc2Cc2cccc(O)c21 | 15 | 236 | i | 0 | / | /
CCCN1CCC(=O)N([C@H](CSc2ccc(C)cc2)Cc2ccccc2)CC1 | 0 | / | i | -3 | / | /
O=C(N/N=C\CCc1ccccc1)c1ccco1 | 0 | 394 | i | / | i | 0
CCCn1c(NC(=O)CCS(=O)(=O)c2ccc(C)cc2)nc2ccccc21 | -33 | 220 | + | 1 | i | 27*
O=C(NC1CCCc2ccccc21)C(Cc1ccccc1)NS(=O)(=O)c1cccs1 (centres undefined) | -1 | 325 | i | 1 | / | /
COC(=O)c1sc2ccccc2c1-n1cccc1C(=O)C(=O)Nc1ccccc1 | 6 | 212 | i | / | i | 0
Cc1cc(/C=C(\C#N)C(=O)O)c(C)n1CC(C)C | 0 | 541 | + | 21 | i | 1
Cc1ccc(Cc2c[nH]c(=S)s2)cc1 | 9 | 384 | + | -1 | i | 0
CC(C)NC(=O)Nc1ccc2c(c1)CC(=O)N([C@@H](C)CO)C[C@@H](C)[C@@H](CN(C)C(=O)Nc1ccc(F)cc1)O2 | / | / | / | 2 | / | /
COC(=O)C(C)(C)c1cccnc1C#N | -2 | / | i | 10 | i | 0
Cc1c(C(=O)OCC(=O)NCc2ccco2)oc2ccccc12 | -2 | 65* | i | 0 | / | /
COCCCNC(=O)C1CCC(=O)N(c2ccc3c(c2)OCO3)C1c1ccc(OC)cc1 (centres undefined) | 9 | 218 | i | -5 | i | 0
CCN(CC)c1ccc2c(C)c(Cl)c(=O)oc2c1 | 4 | 192 | i | 6 | / | /
SMILES | Vif inh | T cell HTS | Myeloid diff 2 | CASP6 VEID inh | Myeloid diff | GFP autofluor
CCN1C(=O)[C@H]2[C@@H](c3ccc(C(F)(F)F)cc3)N[C@]3(CCCN(CC4CCCCC4)C3=O)[C@H]2C1=O | 2 | / | + | 10 | i | 0
Cc1ccc(S(=O)(=O)N(C)C[C@H]2OCCCC[C@@H](C)Oc3ccc(NC(=O)Nc4ccccc4)cc3C(=O)N([C@@H](C)CO)C[C@H]2C)cc1 | / | / | / | 0 | / | /
CC(C)CC#Cc1ccc2c(c1)O[C@H](CN(C)C(=O)C1CCCCC1)[C@@H](C)CN([C@@H](C)CO)S2(=O)=O | / | / | / | 1 | / | /
COc1ccc(NC(=O)Nc2ccc3c(c2)[C@H]2C[C@H](CC(=O)NCc4ccncc4)O[C@@H](CO)[C@H]2O3)cc1 | / | / | / | 1 | / | /
N#CCSc1ccccc1NC(=O)COC(=O)CCNC(=O)c1ccc([N+](=O)[O-])cc1 | -3 | / | + | 4 | i | 41*
CC(C)(C)[C@@H]1C=C(C(=O)O)[C@H](c2ccc(Cl)cc2)N1S(=O)(=O)c1ccccc1 | / | 244 | + | 2 | i | 3
CC1Cc2ccccc2N1C(=O)c1ccnc(C(C)(C)C)c1 (centres undefined) | -10 | 452 | + | / | i | 0
COc1ccccc1C1N(c2ccc(Cl)cc2)C(=O)C2CCCN21 (centres undefined) | / | 287 | + | / | + | 0
C/C(=N/NC(=O)CN(c1ccccc1)S(=O)(=O)c1ccccc1)c1ccccc1O | -3 | 164 | i | -1 | i | 0
COc1ccc2[nH]c3c(c2c1)CCNC3c1ccc([N+](=O)[O-])o1 (centres undefined) | -3 | 426 | + | 0 | i | 99*
CCNC(=O)C[C@H]1CC[C@@H]2[C@H](COC[C@H](O)CN2Cc2ccc(Cl)c(Cl)c2)O1 | / | / | / | -4 | / | /
C[C@@H]1[C@@H](Sc2ccccc2)CC(=O)O[C@@H]1c1ccc(-c2ccccc2)cc1 | -10 | 533 | ? | 1 | / | /
C[C@H]1CN([C@@H](C)CO)S(=O)(=O)c2ccc(-c3ccccc3)cc2O[C@H]1CN(C)C(=O)C1CCCCC1 | / | / | / | -1 | / | /
Cc1cccc(CNc2ncnc3ccc(-c4cccnc4)cc23)c1 | 0 | 566 | + | 1 | i | 0
CC(C)NC(=O)N(C)C[C@H]1OCCCC[C@@H](C)Oc2ccc(NC(=O)c3ccccc3)cc2C(=O)N([C@@H](C)CO)C[C@H]1C | / | / | / | 1 | / | /
CCCCOC(=O)C1=C(C)NC(=O)NC1c1ccc([N+](=O)[O-])s1 (centres undefined) | 0 | 600 | + | / | i | 0
CC(=O)N(C)C[C@@H]1Oc2cc(C#Cc3ccccc3)ccc2S(=O)(=O)N([C@@H](C)CO)C[C@@H]1C | / | / | / | -1 | / | /
CCCCNC(=O)c1onc(CSc2ccc(OC)cc2)c1C(=O)O | -4 | 368 | i | 0 | / | /
O=C(C[C@H]1C=C[C@@H](NC(=O)c2cccc(F)c2)[C@@H](CO)O1)NCCN1CCCC1 | / | / | / | 0 | / | /
CCC(c1nnc(SCC(=O)NC23CC4CC(CC(C4)C2)C3)o1)N(C)C (centres undefined) | 0 | 200 | + | / | i | 0
O=[N+]([O-])c1ccc(O)c(/C=N/n2c(-c3ccccc3)n[nH]c2=S)c1 | 2 | 268 | i | 0 | / | /
